# Source: PubChem
# An excerpt weighted towards active compounds, which were near 4.6% of everything screened.
# TAAR1 agonist – agonists of human TAAR1 | Q96RJ0 | CHO RD-HGA16 TAAR1, Fluo-8 calcium fluorescence; vehicle wells 0%, saturating PEA agonist 100% | activation, % at 3 µM | 360,000 tested, 0.99% active;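 active = activation above the mean activation of all test compounds in the run plus 3 SD, cut at about 38% in these data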
# Target sequence (Q96RJ0 whole entry, looked up): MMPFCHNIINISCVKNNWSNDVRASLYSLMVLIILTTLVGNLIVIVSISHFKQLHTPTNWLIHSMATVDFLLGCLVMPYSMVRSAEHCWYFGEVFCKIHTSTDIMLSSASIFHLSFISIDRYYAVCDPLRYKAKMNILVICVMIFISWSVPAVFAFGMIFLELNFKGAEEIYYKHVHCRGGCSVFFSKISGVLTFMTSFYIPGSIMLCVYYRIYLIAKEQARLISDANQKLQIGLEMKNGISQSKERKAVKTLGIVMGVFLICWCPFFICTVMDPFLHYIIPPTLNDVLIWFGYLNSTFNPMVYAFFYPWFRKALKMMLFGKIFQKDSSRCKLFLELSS
#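 Assay system: CHO-derived RD-HGA16 cells with stable Gα16 and human TAAR1; timing: 17-24 h seeding, 75 min 37 °C dye, 30 min RT; read-out: % activation from peak over basal fluorescence ratio, DMSO-to-PEA scaled; measured by: kinetic Fluo-8 calcium fluorescence; benchmarks: low control DMSO, high control PEA (EC100); doses: 3 µM single concentration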
# OX1R antag-1 – antagonists of human orexin 1 receptor (OX1R). O43613. OX1R-expressing cells, FRET antagonist read-out. inhibition, % at 6.6 µM. 330,000 tested, 1.8% active; in the data active = inhibition mostly above about 38%, no sharp cut-off; inactive = mostly below about 40%;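 note: 0% = agonist challenge alone and 100% = reference antagonist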
# GPR7 antag – human neuropeptides B/W receptor 1 antagonism; P48145; GPR7-expressing cells, fluorescence antagonist assay; 290,000 tested, 1.1% active; inhibition, % at 4.4 µM; AID 1861; in the data active = inhibition above about 16%, passing the limit was not always enough;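 note: cells stimulated with the agonist NPW; 0% = agonist with vehicle and 100% = vehicle without agonist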
# Target sequence (P48145 whole entry, looked up): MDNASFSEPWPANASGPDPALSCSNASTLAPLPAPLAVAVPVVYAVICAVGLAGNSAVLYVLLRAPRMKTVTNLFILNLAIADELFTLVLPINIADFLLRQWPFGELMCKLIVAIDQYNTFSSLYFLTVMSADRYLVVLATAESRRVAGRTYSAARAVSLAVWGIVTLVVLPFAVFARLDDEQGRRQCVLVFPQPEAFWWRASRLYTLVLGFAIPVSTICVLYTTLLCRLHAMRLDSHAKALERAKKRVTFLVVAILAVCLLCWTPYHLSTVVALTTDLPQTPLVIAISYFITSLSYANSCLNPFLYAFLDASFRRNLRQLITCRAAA
# TAAR1 antagonist – human TAAR1 antagonism; CHO RD-HGA16 TAAR1, Fluo-8 calcium fluorescence, antagonist; inhibition, % at 3 µM; Q96RJ0; 360,000 tested, 1.5% active;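 active = inhibition above a per-plate cutoff, the mean inhibition of test compounds on that plate plus 3 SD, cut at about 49% in these data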;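 note: 0% = DMSO plus EC80 beta-PEA response and 100% = DMSO alone without agonist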
#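 System: RD-HGA16 CHO cells with stable hTAAR1 and Gα16 | Probe or stimulus: EC80 β-phenethylamine stimulus | Dosing: 3 µM, single point | Times: Dye loading 75 min at 37 °C, then 30 min room temperature | Measured by: Fluo-8 calcium-sensitive fluorescence | Read-out basis: % inhibition of agonist calcium response | Replicates: n of 1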
# OX1R antag-2 – human HCRTR1 antagonism; 330,000 tested, 0.43% active; O43613; CHO/OX1R cells, Fluo-8 calcium fluorescence, orexin A; inhibition, % at 5 µM;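 active = inhibition above its plate's threshold, mean inhibition of all tested compounds on the plate plus 3 SD, cut at about 37% in these data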;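 note: 0% = orexin A challenge wells and 100% = SB-334867-A antagonist wells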
# CHO parental Ca – signal in parental CHO cells, OX1R antagonist counter-screen | parental CHO-K1, ATP-induced calcium, Fluo-8 fluorescence | inhibition, % at 5.6 µM | 330,000 tested, 0.63% active | AID 463079;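 active = inhibition above that plate's mean sample inhibition plus 3 SD, cut at about 26% in these data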;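 note: 0% = ATP-challenged DMSO wells and 100% = DMSO wells without ATP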
#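 Assay system – parental CHO cells · Reagent – ATP stimulus · Detection – intracellular calcium via Fluo-8 no-wash fluorescent dye · Evaluation – percent inhibition of ATP-evoked calcium rise, normalized to controls · Controls – ATP wells versus no-ATP DMSO wells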
# The depositor's hits bear a star; . = no result given.
SMILES,TAAR1 agonist,OX1R antag-1,GPR7 antag,TAAR1 antagonist,OX1R antag-2,CHO parental Ca
COc1ccccc1NCC(O)COc1ccc(C(C)(C)C)cc1 (stereo unspecified),-2,-1,-13,17,-28,-2
COc1ccc(-c2csc(C(NC(C)=O)c3cccc(F)c3)n2)cn1 (stereo unspecified),0,.,.,-22,.,.
COCc1[nH]nc2c1C(c1cccc(C(F)(F)F)c1)NC2=O (stereo unspecified),1,.,.,-4,.,.
CCCCc1c(-c2cccc(Br)c2)ncn1CCc1ccccc1OC,43*,.,.,43,.,.
CCn1nc(C(=O)N2CCN(Cc3nc4ccccc4s3)CC2)c2ccccc2c1=O,33,12,.,57*,-20,-9
COc1ccc(NC(=O)N(C)C[C@H]2Oc3c(NC(=O)Nc4ccc5c(c4)OCO5)cccc3C(=O)N([C@H](C)CO)C[C@@H]2C)cc1,22,8,.,49*,-10,8
O=C(C(O)c1ccccc1)N1CCN(S(=O)(=O)c2ccc(OC(F)(F)F)cc2)CC1 (stereo unspecified),2,.,.,-26,.,.
O=C(c1ccc(F)cc1)C1CCN(CCn2c(=S)[nH]c3ccccc3c2=O)CC1,.,15,-1,.,-13,-17
CC(=O)Nc1ccc(S(=O)(=O)N2c3ccccc3C(C)=CC2(C)C)cc1,6,21,22*,-17,-16,-13
O=C(CN1C(=O)CSc2ccc(S(=O)(=O)N3CCOCC3)cc21)NCc1ccc(Cl)cc1,0,48*,-12,-3,3,-3
CC(=O)Nc1cccc(NC(=O)CSc2ccc(-c3ccccn3)nn2)c1,1,19,-14,-4,-10,-30
CCN1CCN(c2cc(N3CCN(C(=O)c4ccco4)CC3)c3c4c(onc24)-c2ccccc2C3=O)CC1,.,69*,6,.,-26,-20
COc1ccccc1N1CCN(C(=O)/C=C/c2cccs2)CC1,0,7,6,-17,-6,-5
CC(C)Cc1ccc(C(C)/C=C2/CCC(CN3CCCCC3)C2=O)cc1 (stereo unspecified),4,.,.,12,.,.
Cc1ccc(NS(=O)(=O)c2cc(C(=O)NCCSc3ccc(C)cc3)ccc2C)cc1,7,12,-10,15,-16,2
Cc1ccc(C)c(NC(=O)COC(=O)c2ccc(S(=O)(=O)N3CCCC3)cc2)c1,2,.,.,3,.,.
OCc1ccccc1-c1ccc2nccn2c1,4,.,.,-18,.,.
COc1ccc(CNCC(O)COc2ccc(C(C)(C)c3ccccc3)cc2)cc1 (stereo unspecified),41*,-9,16,5,-9,36*
CCN(CC)c1ccc2c(Cl)c(Br)c(=O)oc2c1,.,9,41*,.,90*,81*
Cc1ccc(NC(=O)CN(C)CC(=O)Nc2ccccc2Oc2ccccc2)cc1,-1,7,3,-10,-15,-7
COc1ccc(S(=O)(=O)Nc2ccccc2-c2nnn(CC(=O)Nc3ccccc3OC)n2)cc1,2,60*,-10,37,33,44*
O=C(Cc1ccccc1)Nc1cccc(-c2nc3ncccc3o2)c1,15,16,-9,24,-16,-18
COC(=O)/C(=C\c1ccc([N+](=O)[O-])o1)NC(=O)c1ccccc1,1,69*,5,18,-4,2
COc1cc(SC#N)ccc1N=Cc1c(C)[nH]n(-c2ccc(C)c(C)c2)c1=O,-1,-3,0,87*,96*,96*
Cc1ccc(Cn2c(=N)c(C(=O)NCCN3CCOCC3)cc3c(=O)n4ccccc4nc32)cc1,1,54*,-4,-15,-4,-16
SMILES,TAAR1 agonist,OX1R antag-1,GPR7 antag,TAAR1 antagonist,OX1R antag-2,CHO parental Ca
CC(=O)c1c2c3c(c(Br)ccc3n(C)c1=O)C(=O)c1ccccc1-2,4,56*,8,-3,-4,-18
Cc1ccc2c(c1)N(C(=O)CCC(=O)NC1CCC(C)CC1)CCO2 (stereo unspecified),-2,43*,-7,37,-22,-8
CC(=O)Oc1ccc(/C=C2/Oc3ccccc3C2=O)cc1,1,6,-1,-17,35,49*
COc1cccc(Nc2cc(C)c3ccccc3n2)c1,-3,49*,-1,-15,-30,-28
CCOC(=O)c1cc([N+](=O)[O-])sc1NC(=O)CC,-2,61*,-8,-10,-14,-8
S=C1NCCN1c1ccc(Cl)cc1,2,.,.,-10,.,.
Fc1cc(F)c2nc(Nc3nc4cc5c(cc4s3)OCO5)sc2c1,3,13,-6,61*,-9,-8
CC(=O)Nc1ccc(NC(=O)C2CCCCN2S(=O)(=O)c2ccc(C(C)(C)C)cc2)cc1 (stereo unspecified),10,9,-16,55*,-8,-10
Cn1c(=O)c2cc(NC(=O)OCCF)ccc2n1Cc1cccc(C(F)(F)F)c1,4,.,.,-11,.,.
CC(C(=O)NC1CCCC1)n1c(-c2ccncc2)nc2ccccc21 (stereo unspecified),4,.,.,-12,.,.
O=C(NCc1ccco1)c1cccn2c(=O)c3sccc3nc12,5,42*,-3,-2,-29,-21
Cc1sc(NC(=O)c2ccc(Cl)s2)c(C(N)=O)c1C,12,47*,1,-33,-6,-30
CC(C)(O)C(O)COc1c2ccoc2cc2oc(=O)ccc12 (stereo unspecified),2,12,-15,-6,2,-4
Cn1c(=O)c2c(nc(N/N=C/c3cccs3)n2C)n(C)c1=O,1,6,-7,-27,-28,-17
C=CCCC1CN(Cc2ccc(OC)cc2)S(=O)(=O)c2c(Oc3ccc(C(C)C)cc3)cccc2O1 (stereo unspecified),0,.,.,-22,.,.
Cc1c(C(=O)OCC(=O)N2CC(C)CC(C)C2)oc2ccccc12 (stereo unspecified),4,70*,.,-47,-24,-17
CSc1ccc(C2c3[nH]c4ccccc4c3CCN2C(=O)c2ccnn2C)cc1 (stereo unspecified),14,19,17,49*,-24,-1
Cc1noc(C)c1S(=O)(=O)N1CCCC(C(=O)N2CCN(C3CCCCC3)CC2)C1 (stereo unspecified),-1,5,3,-9,-20,-17
COc1cc(C(=O)N2CCCCC2c2cc(C(=O)NCc3cccnc3)no2)cc(OC)c1C (stereo unspecified),6,.,.,2,.,.
COc1ccccc1C(=O)NCCC(=O)NCCC12CC3CC(CC(C3)C1)C2,-4,9,-12,-25,-21,-20
Cc1ccc(S(=O)(=O)N2C(c3cccc(Cl)c3)CC=C(C(=O)O)C2c2cccc(Cl)c2)cc1 (stereo unspecified),2,.,.,2,.,.
CC(=O)OCC(COC(C)=O)(CN1C(=O)c2ccccc2C1=O)CN1C(=O)c2ccccc2C1=O,1,.,.,-10,.,.
O=C(COc1ccc2ccccc2c1)Nc1cccnc1Cl,0,12,-10,-4,-34,-27
COc1ccc(OC2CCN(S(=O)(=O)c3ccc(OC)cc3)CC2)cc1,5,0,34,2,27,36*
CSc1nc2nccc(-c3ccc(-c4ccccc4)cc3)n2n1,5,44*,-5,8,1,-25
c1ccc(CNc2ncnc3c2oc2ccccc23)nc1,2,11,-11,10,-9,-6
